Experimental findings from ChEMBL document CHEMBL1124344, “5-Piperazinylalkyl-2(3H)-oxazolones with neuroleptic activity” (J Med Chem, 1989) are described below.

For data set [1], the system named is Rattus norvegicus. Nature of the data set: Antagonistic activity against apomorphine-induced stereotypy in rats, by administering perorally at a dose of 200 mg/kg. The class given is functional. The following applies: route oral. A digest of the protocol:
(§1)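 Male rats fasted overnight and given oral doses in arabic gum suspension (10 mL/kg) 1 h, or 1 and 5 h, before challenge. Apomorphine 3 mg/kg iv, with stereotypy observed 20 min later. ED50 is the dose inhibiting stereotypy in 50% of rats, per Janssen's method. Parenthetical entries give the maximal dose and percent activity.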

The subject of data set [2] is Mus musculus. Kind of data set: Antagonistic activity against amphetamine-induced Hypermobility in mice, by administering perorally at a dose of 100 mg/kg. The following applies: route oral. The class given is functional. A digest of the protocol: (§2)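 Male mice in groups of five, fasted overnight, given oral drug in arabic gum suspension (10 mL/kg) 1 or 5 h ahead. Amphetamine 4 mg/kg ip given 30 min after drug. Ten minutes later locomotion is recorded for 15 min in a photocell actophotometer. ED50 is 50% reduction versus control hypermotility, by probit analysis. Parenthetical entries give the maximal dose and percent activity.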

The nature of data set [3]: Lethal dose in mice (LD50) following i.p. dosing. The class given is toxicity, organism-based. The conditions noted are these: mouse, in vivo, ip. A digest of the protocol: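 Acute toxicity tested in mice by the intraperitoneal route. LD50 is the dose killing 50% of treated mice, computed by Finney probit analysis; values are approximate.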
Data set [4] relates to Mus musculus. Kind of data set: Inhibition of spontaneous motor activity in mice, by administering perorally. The data set is classed as functional. The conditions noted are these: po. A digest of the protocol:
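Mice in groups of five were dosed orally with gum arabic suspensions at 10 mL/kg after an overnight fast, with a vehicle control group. Locomotion was counted for 10 min in a photocell activity cage, in at least two groups per dose. ED50, by probit analysis, is the dose giving 50% inhibition against controls.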

The test system of data set [5] is Rattus norvegicus. Nature of the data set: Activity to evoke catalepsy in rats, by administering perorally at a dose of 100 mg/kg. The following applies: route oral, read-out: Inhibition. The data set is classed as functional. A digest of the protocol: (§3)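 Rats fasted overnight and given oral doses in arabic gum suspension (10 mL/kg), 1 h before screening or 1 and 5 h before profile testing. Forelegs placed on a horizontal bar 7 cm high, three times at 5-min intervals. Immobility of at least 15 s counts as catalepsy. ED50 is the dose giving catalepsy in 50% of rats, by probit analysis. Parenthetical entries give the maximal dose and percent activity.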

In data set [6] the test system is Mus musculus. Nature of the data set: Inhibition of amphetamine-induced hypermobility in mice following p.o. administration. The class given is functional. The conditions noted are these: po. A digest of the protocol:
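Compounds were given orally to male mice (gum arabic suspension, 10 mL/kg, fasted) in groups of five. Amphetamine 4 mg/kg ip followed 30 min later. After another 10 min, motility was recorded for 15 min with a photocell actophotometer. ED50, by probit analysis, is the dose giving 50% reduction against controls.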

Data set [7] has as its system Rattus norvegicus. Nature of the data set: Activity to evoke catalepsy in rats, by administering perorally at a dose of 60 mg/kg. The class given is functional. The following applies: route oral. The method in brief: as §3
Data set [8] concerns Rattus norvegicus. Kind of data set: Antagonistic activity against apomorphine-induced stereotypy in rats, by administering perorally at a dose of 60 mg/kg. The class given is functional. The following applies: route oral. A digest of the protocol:
as §1

In data set [9] the test system is Mus musculus. Kind of data set: Inhibition of spontaneous motor activity in mice, by administering perorally at a dose of 20 mg/kg. The class given is functional. The conditions noted are these: route oral. The method in brief: (§4)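 Mice fasted overnight, then dosed orally with compound (weighed as base) suspended in arabic gum, 10 mL/kg, with vehicle controls; 1 h pretreatment for screening tests, 1 or 5 h for others. Groups of five; locomotor activity counted 10 min in photocell activity cage, at least two groups per dose. ED50 = dose giving 50% inhibition versus controls, by probit analysis.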

For data set [10], the system named is Rattus norvegicus. Nature of the data set: Antagonistic activity against apomorphine-induced stereotypy in rats, by administering perorally at a dose of 20 mg/kg. The data set is classed as functional. The conditions noted are these: route oral. The method in brief:
as §1

Data set [11] deals with Rattus norvegicus. Nature of the data set: Activity to evoke catalepsy in rats, by administering perorally at a dose of 20 mg/kg. The data set is classed as functional. The following applies: route oral, read-out: Inhibition. The method in brief: as §3
The subject of data set [12] is Mus musculus. Nature of the data set: Antagonistic activity against amphetamine-induced Hypermobility in mice, by administering perorally at a dose of 20 mg/kg. The data set is classed as functional. The following applies: route oral. The method in brief: as §2
For data set [13], the system named is Mus musculus. Kind of data set: Inhibition of spontaneous motor activity in mice, by administering perorally at a dose of 70 mg/kg. The class given is functional. The following applies: route oral. A digest of the protocol: as §4
Data set [14] relates to Mus musculus. Nature of the data set: Antagonistic activity against amphetamine-induced Hypermobility in mice, by administering perorally at a dose of 70 mg/kg. The class given is functional. The conditions noted are these: route oral. The method in brief:
as §2

Data set [15] deals with Rattus norvegicus. Nature of the data set: Antagonistic activity against apomorphine-induced stereotypy in rats, by administering perorally. The class given is functional. The following applies: po. A digest of the protocol:
as §1

The test system of data set [16] is Rattus norvegicus. Nature of the data set: Activity to evoke catalepsy in rats, by administering perorally at a dose of 70 mg/kg. The conditions noted are these: route oral. The data set is classed as functional. The method in brief:
as §3

Data set [17] relates to Rattus norvegicus. Nature of the data set: Antagonistic activity against apomorphine-induced stereotypy in rats, by administering perorally at a dose of 90 mg/kg. The class given is functional. The following applies: route oral. The method in brief:
as §1

For data set [18], the system named is Mus musculus. Nature of the data set: Inhibition of spontaneous motor activity in mice, by administering perorally at a dose of 90 mg/kg. The following applies: route oral. The class given is functional. The method in brief: as §4
The subject of data set [19] is Rattus norvegicus. Nature of the data set: Activity to evoke catalepsy in rats, by administering perorally at a dose of 90 mg/kg. The following applies: route oral. The data set is classed as functional. The method in brief:
as §3

Data set [20] relates to Mus musculus. Kind of data set: Inhibition of spontaneous motor activity in mice, by administering perorally at a dose of 125 mg/kg. The data set is classed as functional. The following applies: route oral. A digest of the protocol: as §4
Data set [21] deals with Rattus norvegicus. Nature of the data set: Antagonistic activity against apomorphine-induced stereotypy in rats, by administering perorally at a dose of 100 mg/kg. The conditions noted are these: route oral. The class given is functional. A digest of the protocol:
as §1

Structures are written as SMILES.

For orientation: inhibition in vivo means the change of the read-out against control, counted positive when it falls. A low value points to little suppression. One may read the LD50 as the dose at which mortality reaches 50%. Usually ED50 stands for the dose that gives a 50% effect, or the effect in half of the subjects.

The molecule `Oc1nc(-c2ccc(F)cc2)c(CCN2CCN(c3ccccn3)CC2)o1` registered an inhibition in vivo at 200 mg/kg with Rattus norvegicus [1] of 30%. The molecule also yielded an inhibition in vivo at 100 mg/kg with Mus musculus [2] of 0%. This molecule yielded a median lethal dose (LD50) in [3] greater than 1000 mg/kg. In the data set with Mus musculus [4], this molecule showed a median effective dose (ED50) of 38 mg/kg. Moreover, in the data set on Rattus norvegicus [5], the percent of rats showing catalepsy at 100 mg/kg turned out to be 0%.
As for `Cc1ccccc1N1CCN(CCc2oc(O)nc2-c2ccc(F)cc2)CC1`, the values for the median effective dose (ED50) in the data set with Mus musculus [6] and in the data set on Mus musculus [4] were 8.6 mg/kg and 6.3 mg/kg, respectively. For the same molecule, the median lethal dose (LD50) in [3] worked out at 250 mg/kg. For the same molecule, the inhibition in vivo at 60 mg/kg in the data set on Rattus norvegicus [7] and with Rattus norvegicus [8] was 0% in each case.
On to `Oc1nc(-c2ccc(F)cc2)c(CCN2CCN(c3ccc(Cl)c(Cl)c3Cl)CC2)o1`, for which the inhibition in vivo at 20 mg/kg in the data set with Mus musculus [9], in the data set with Rattus norvegicus [10] and in the data set with Mus musculus [12] was 0% in each case. In addition, the LD50 in data set [3] came to 750 mg/kg. Besides, in the data set on Rattus norvegicus [11], the percent of rats showing catalepsy at 20 mg/kg stood at 0%.
In the case of `COc1ccc(-c2nc(O)oc2CCN2CCN(c3ccccc3)CC2)cc1`, the LD50 in data set [3] turned out to be 350 mg/kg. The inhibition in vivo at 70 mg/kg in the data set with Mus musculus [13] is 26%; with Mus musculus [14], 27%; with Rattus norvegicus [16] it was 0%. Further, the ED50 in the data set with Rattus norvegicus [15] turned out to be 47 mg/kg.
In the case of `Oc1nc(-c2ccc(F)cc2)c(CCN2CCN(c3cc(Cl)ccc3Cl)CC2)o1`, the 50% effect level in the data set on Mus musculus [6] (ED50) was put at a dose of 10 mg/kg. In [3], this molecule displayed an LD50 of 750 mg/kg. Besides, the inhibition in vivo at 90 mg/kg amounted to 0% with Rattus norvegicus [17], 45% with Mus musculus [18] and 0% in the data set with Rattus norvegicus [19].
As to `Oc1nc(-c2ccc(F)cc2)c(CCN2CCN(c3cc(Cl)c(Cl)cc3Cl)CC2)o1`, the inhibition in vivo at 20 mg/kg in the data set on Mus musculus [9], in the data set with Rattus norvegicus [10] and in the data set with Mus musculus [12] was 0% in each case. This molecule displayed an LD50 in [3] of 750 mg/kg. Moreover, the percent of rats showing catalepsy at 20 mg/kg with Rattus norvegicus [11] amounted to 0%.
With `O=c1oc(CCN2CCN(c3ccccc3)CC2)c(-c2ccc(F)cc2)n1-c1ccccc1`, the inhibition in vivo at 100 mg/kg with Mus musculus [2] and in the data set on Rattus norvegicus [21] was 0% each time. The molecule also gave an inhibition in vivo at 125 mg/kg in the data set on Mus musculus [20] of 0%. This molecule also showed an LD50 in data set [3] greater than 1000 mg/kg. In addition, in the data set with Rattus norvegicus [5], the percent of rats showing catalepsy at 100 mg/kg is 0%.
